The values below come from PubChem BioAssay AID624204 (Sanford-Burnham Center for Chemical Genomics, 2012).

Each structure is given as a SMILES string. About 770 (0.21%) of roughly 360,000 compounds were called active.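 Rule for the calls: active = inhibition at least 30% at 10 µM, raw YFP signal under a set limit, fluorescence ratio 0.5 to 1.5; inactive = the rest.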 What follows is part of a selection rich in actives, with near analogues and random picks from the rest.

Sentrin-specific protease 1 (Homo sapiens), sequence (Q9P0U3 419-644 limits assumed): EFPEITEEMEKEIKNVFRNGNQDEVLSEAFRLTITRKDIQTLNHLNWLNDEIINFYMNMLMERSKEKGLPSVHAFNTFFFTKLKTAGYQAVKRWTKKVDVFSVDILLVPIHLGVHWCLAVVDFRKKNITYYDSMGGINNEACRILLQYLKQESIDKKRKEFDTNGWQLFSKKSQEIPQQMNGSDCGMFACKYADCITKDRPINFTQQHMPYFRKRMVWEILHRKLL

This assay addresses Sentrin-specific protease 1 (Homo sapiens) (UniProt Q9P0U3). The assay is described as follows: human SENP1 catalytic domain inhibitors, primary screen, biochemical, FRET, uHTS (AID 624204).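 Note: 0% = enzyme with DMSO and 100% = no enzyme wells.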 The settings on record: recombinant SENP1 catalytic domain, CyPet-SUMO1-YPet FRET cleavage; at 10 µM; stronger effect = higher value. Put shortly: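 material = recombinant human SENP1 catalytic domain, His6-tagged | quantity = 20 pM enzyme | reagent = 25 nM SUMO1 FRET substrate | compound dosing = 10 µM single point, 0.5% DMSO | timing = 50 min enzyme reaction, room temperature, light-protected | detection = FRET, CFP and YFP emission | control set = no-enzyme low, enzyme-DMSO high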
The term inhibition denotes the relative decrease from the control value, in per cent. On to `CNC(=S)N/N=C/c1ccc(N2CCOCC2)s1`, for which the inhibition is -70.3% (inactive).

`CCN1C(=O)/C(=C2\SC(N3CCCCC3)=NC2=O)c2ccccc21`: the inhibition is 1.36% (inactive).

With `O=C(COC(=O)/C=C/c1ccc(Br)o1)Nc1cccc(S(=O)(=O)N2CCOCC2)c1`, the inhibition was -7.92% (inactive).

Turning to `COc1ccccc1-c1nnc(NC(=O)c2cccc(N3C(=O)CCC3=O)c2)o1`, the inhibition was 1.37% (inactive).

For the compound `Cc1ccc(F)c(NC(=O)CCc2ccccc2)c1`, the inhibition is -0.0761% (inactive).

Turning to `O=S1(=O)CCN(C2CCCCCCCCCCC2)CC1`, the inhibition is 1.39% (inactive).

For `CCn1nc(C(=O)NNC(=O)C2CSC3(C)CCC(=O)N23)c2ccccc2c1=O` (stereo not drawn), the inhibition is 1.35% (inactive).

Consider `COc1ccccc1C1=CC(=O)C[C@H](c2ccc(F)cc2)C1`, for which the inhibition is 3.3% (inactive).

Regarding `COc1ccc(-c2c(C#N)cnc(C)c2C)c(O)c1OC`, the inhibition was 0.472% (inactive).

As to `COc1cc(Br)cc(/C=N/c2ncn[nH]2)c1O`, the inhibition was 10.2% (inactive).

For `O=C1CC[C@@H]2CC3(C[C@@H]4CCN1[C@H]24)Nc1cc([N+](=O)[O-])ccc1NC3=NC1CCCCC1` (stereo partly drawn), the inhibition is 51% (active).

`COc1cccc(COC(=O)C2CCN(S(=O)(=O)c3cccs3)CC2)c1OC`: the inhibition is -0.283% (inactive).

For `Cc1cccc(C)c1Nc1c(-c2ccccc2O)nc2ncccn12`, the inhibition was 32.1% (active).

Consider `CCOC(=O)[C@H]1[C@H]2COc3ccc(Cl)cc3[C@@H]2N2C(=O)c3cc(C)ccc3NC(=O)[C@@]12C`, for which the inhibition was 1.07% (inactive).

Turning to `Cc1ccc(Nc2nc(Cl)c(C=O)s2)cc1`, the inhibition is -32.5% (inactive).

As for `C=CC1=C(C(=O)O)N2C(=O)[C@@H](NC(=O)/C(=N/OCC(=O)O)c3csc(N)n3)[C@H]2SC1`, the inhibition was 56% (active).

In the case of `O=C(NC(=S)Nc1cccc2c(O)cccc12)c1cccc(Br)c1`, the inhibition is -10.5% (inactive).

For `N/C(=N\OC(=O)N1c2ccccc2Sc2ccccc21)c1ccc(Br)cc1`, the inhibition was 45.8% (active).

In the case of `CC(=O)c1cccc(-c2cnc3c(NC=O)cc(-c4ccc(N5CCN(C)CC5)cc4)cn23)c1`, the inhibition is 28% (inactive).

As for `CC(=O)NC1(c2cccc(F)c2)CCN(CC(=O)NC(C)C)CC1`, the inhibition is -0.563% (inactive).

As for `Cn1cc(/C=C/C(=O)N2CCCC(C(=O)c3ccc(C(F)(F)F)cc3)C2)cn1` (stereo not drawn), the inhibition is 0.414% (inactive).

For the compound `Cc1ccc(SC(=O)COc2ccc(C)c(C)c2)cc1`, the inhibition was 4.05% (inactive).

Turning to `CCC(=O)Nc1ccc(-c2ccc(N3CCCCC3)nn2)cc1`, the inhibition is -4.2% (inactive).

As to `CC(C)c1cc(C(=O)N/N=C/c2ccoc2)c(O)c(C(C)C)c1`, the inhibition is 1.94% (inactive).

As for `COC(CNC(=O)Cn1ncc2ccsc2c1=O)OC`, the inhibition is 2.87% (inactive).

Turning to `O=C1/C(=C/c2coc3ccc(O)cc3c2=O)SC(=S)N1c1ccccc1`, the inhibition is 46.8% (active).

`Cc1cccc(NC(=O)c2ccc3c(=O)n(CC4CCCO4)c(=S)[nH]c3c2)c1` (stereo not drawn): the inhibition was -0.024% (inactive).

With `CC(C)c1ccc(S(=O)(=O)N2CCC3(CC2)OCCO3)cc1`, the inhibition was -0.675% (inactive).

Turning to `Cc1ccc(Nc2nc(N)nc(CSc3nnc(C)s3)n2)cc1`, the inhibition was 3.47% (inactive).

As to `CCCCN(C(=O)CSCC(=O)Nc1ccc(OC)cc1)c1c(N)n(CCC)c(=O)[nH]c1=O`, the inhibition is -2.42% (inactive).

In the case of `CN(C)c1ccc(Nc2c3c4c(cccc4n(C)c2=O)C(=O)c2ccccc2-3)cc1`, the inhibition was 60.4% (active).

As to `CC1(C(=O)NCc2ccccc2)CSCC(=O)N1CCCn1ccnc1` (stereo not drawn), the inhibition is 0.15% (inactive).

In the case of `CN1CCN(/N=C/c2ccc(C#N)cc2)CC1`, the inhibition was 1.45% (inactive).

As for `O=C(C[C@H]1C[C@H]2c3cc(NS(=O)(=O)c4ccc(F)cc4)ccc3O[C@H]2[C@H](CO)O1)NCc1cc(F)ccc1F`, the inhibition is -0.578% (inactive).

Turning to `O=C(O)CCCC(=O)N1N=C(c2ccco2)CC1c1ccco1` (stereo not drawn), the inhibition is 0.794% (inactive).

`CC(=O)N(CC(O)CO)c1c(I)c(C(=O)NCC(O)CO)c(I)c(C(=O)NCC(O)CO)c1I` (stereo not drawn): the inhibition is -0.483% (inactive).

With `Cc1ccc(N=C2NC(=O)c3cccc([N+](=O)[O-])c32)cc1`, the inhibition is 1.42% (inactive).

For `COc1ccc2c(c1)c(=O)c(C(=O)c1ccc(Cl)cc1)cn2CC(=O)Nc1ccc(F)cc1`, the inhibition was -1.49% (inactive).

Turning to `CCN(CC)S(=O)(=O)c1ccc2c3c(cccc13)C(=O)S2`, the inhibition is -5.16% (inactive).

On to `Fc1cccc(Cc2c(-c3cccc(Cl)c3)nc3ccc(Br)cn23)c1`, for which the inhibition was 45.8% (active).

Consider `CCN(CC(=O)Nc1cc(Cl)ccc1C)C(=O)CSCc1ccc(C)cc1`, for which the inhibition was 1.09% (inactive).

For `COc1ccc(C=C2CCC3C(CCCC34OCCO4)C2=O)cc1` (stereo not drawn), the inhibition was 0.924% (inactive).

Take `CC(=O)Nc1ccc(Sc2ccccc2C(=O)N2CCCC2)cn1`: the inhibition is 0.55% (inactive).

As for `COc1ccc(N2CCC(N3CCN(C)C(CCO)C3)CC2)cc1` (stereo not drawn), the inhibition was -1.06% (inactive).

Turning to `CCOc1ccc(OCC(=O)OC(C)C(=O)NC2CCCCC2C)cc1` (stereo not drawn), the inhibition was 0.477% (inactive).

With `COc1ccc(NC(=O)CN(C)C(=O)Cc2coc3cc(C)c(C)cc23)cc1`, the inhibition is -6.79% (inactive).

In the case of `CCOC(=O)CCC(=O)OCC(=O)NC(C)C1CC2CCC1C2` (stereo not drawn), the inhibition is 2.09% (inactive).

`CCCCn1nnnc1NCc1cc(OC)c(OC)c(OC)c1`: the inhibition is 1.02% (inactive).

For `CCOc1ncccc1C(=O)OCC(=O)Nc1cccc(S(=O)(=O)N2CCCCCC2)c1`, the inhibition is 2.06% (inactive).

Regarding `CSc1ccc(CN2C(=O)NC3(CCCCCC3)C2=O)cc1`, the inhibition is 1.11% (inactive).

Regarding `CN1CCN(/N=C/c2ccc(-c3ccc([N+](=O)[O-])cc3)o2)CC1`, the inhibition was 58.4% (active).

With `COc1cc(/C=C2\CCCc3c2nc2ccccc2c3C(=O)O)cc(Cl)c1O`, the inhibition was 54.9% (active).

Consider `Cc1ccc(CN2CCN(Cc3cccc(C)n3)CC2CCO)cc1` (stereo not drawn), for which the inhibition is -3.82% (inactive).

Take `Cc1cccc(-c2nnc(SCC(=O)O)n2Cc2ccccc2)c1`: the inhibition was 0.0319% (inactive).

With `Cc1cccc(C)c1NC(=O)C(c1cccc2ccccc12)n1c(=O)c(-c2ccco2)nc2ccccc21` (stereo not drawn), the inhibition is -49.2% (inactive).

Take `NC(=O)C1(Nc2ccc([N+](=O)[O-])cc2)CCCC1`: the inhibition was -1.76% (inactive).

As for `CNS(=O)(=O)c1cccc(C(=O)OCCCC(=O)c2ccccc2)c1`, the inhibition is 0.585% (inactive).

In the case of `CCCC1OC23CCCCC2C(C#N)(C#N)C1(C#N)C(=N)O3` (stereo not drawn), the inhibition was -28.3% (inactive).

With `O=C1C=C(c2cccc(Cl)c2O)C[C@@H](c2ccc(F)cc2)C1`, the inhibition is 54.2% (active).

Take `O=C(COC(=O)Cn1cnc2ccccc2c1=O)NCC12CC3CC(CC(C3)C1)C2`: the inhibition was -2.59% (inactive).

As to `CCc1ccc(OC(C)C(=O)Nc2ccc(S(=O)(=O)Nc3cc(C)on3)cc2)cc1` (stereo not drawn), the inhibition was 2.02% (inactive).

`O=C(c1cccs1)N(Cc1cc2ccccc2[nH]c1=O)CC1CCCO1` (stereo not drawn): the inhibition was 0.621% (inactive).

Turning to `Nn1c(SCc2ccccc2)nnc1C1CCCCC1`, the inhibition is 3.72% (inactive).

On to `COCCNc1nc2nonc2nc1N1CCCC1c1nccs1` (stereo not drawn), for which the inhibition was -72.6% (inactive).

In the case of `COc1ccc(C(=O)C[n+]2ccc(N)c(C)c2C)cc1`, the inhibition was 1.97% (inactive).

Take `Cc1ccc(S(=O)(=O)n2cccc2CO)cc1`: the inhibition was -0.0494% (inactive).

Take `CCc1nc2ccc(C(=O)Nc3cc(-c4ccccc4)ccc3OC)cn2c1N(CC)CC(=O)N(C)C`: the inhibition is -1.8% (inactive).

In the case of `C[C@H](C(=O)CC(=O)OC(C)(C)C)[C@H](O)c1ccc(C(F)(F)F)cc1`, the inhibition was 0.388% (inactive).

Take `O=C1C=C(c2cccc(Cl)c2)C[C@@H](c2ccc(F)cc2)C1`: the inhibition was 1.33% (inactive).

Take `O=C1CCC[C@@H]2CC(N3CCCCC3)C[C@@H]3CCN1[C@H]23` (stereo partly drawn): the inhibition is -1.06% (inactive).

On to `Cc1c(CN2CCC(n3nccc3NC(=O)CCc3ccccc3)CC2)cnn1C`, for which the inhibition is 2.13% (inactive).

Consider `CCN(C(=O)CSc1nnc2ccccn12)C1CCS(=O)(=O)C1` (stereo not drawn), for which the inhibition was 0.95% (inactive).

On to `CCOc1ccc(N(CC(=O)Nc2cccc(OC)c2)S(C)(=O)=O)cc1`, for which the inhibition was -0.216% (inactive).

For the compound `CC(=O)NCC(=O)N1CCC(n2nccc2NC(=O)CCCc2ccccc2)CC1`, the inhibition was 0.687% (inactive).

`Cn1c(N)cc(=O)n(C)c1=S`: the inhibition is -0.927% (inactive).

With `CNCC[C@H](Oc1ccc(C(F)(F)F)cc1)c1ccccc1`, the inhibition is -0.124% (inactive).

On to `O=C(CCN1C(=O)c2ccccc2C1=O)NNC(=O)c1ccc(Cl)cc1Cl`, for which the inhibition was 1.7% (inactive).

As to `FC(F)(F)c1ccc(-n2cn[nH]c2=S)cc1`, the inhibition is -0.325% (inactive).

On to `CC(=O)c1cccc(-c2cnc3c(NC=O)cc(-c4ccc(N(C)C)cc4)cn23)c1`, for which the inhibition was 50% (active).

Turning to `O=C(NC1CCCCC1)C1CC(=O)N(CCc2ccccc2)C1` (stereo not drawn), the inhibition is 1.46% (inactive).

Regarding `C=CC[C@@H](Cc1ccc(F)cc1)C(=O)OC[C@H]1CCCN1C(=O)[C@H](CC=C)CC(=O)N(CCO)Cc1ccccc1`, the inhibition is 0.419% (inactive).

Turning to `CCOC(=O)C1CCN(Cc2ccc(-c3ccccc3)cc2)CC1`, the inhibition was -0.00995% (inactive).

Consider `CC(C)n1cnc2c(NCc3ccccc3)cc(OCC3CCN(C)CC3)cc21`, for which the inhibition is -28.3% (inactive).
